The values that follow come from ChEMBL document CHEMBL1122206, “Use of adenine nucleotide derivatives to assess the potential of exo-active-site-directed reagents as species- or isozyme-specific enzyme inactivators. 5. Interactions of adenosine 5'-triphosphate derivatives with rat pyruvate kinases, Escherichia coli thymidine kinase, and yeast and rat …” (1982).

For test [1], the target named is T1, Hexokinase-2 (Rattus norvegicus) (UniProt P27881).
T1 sequence (whole entry): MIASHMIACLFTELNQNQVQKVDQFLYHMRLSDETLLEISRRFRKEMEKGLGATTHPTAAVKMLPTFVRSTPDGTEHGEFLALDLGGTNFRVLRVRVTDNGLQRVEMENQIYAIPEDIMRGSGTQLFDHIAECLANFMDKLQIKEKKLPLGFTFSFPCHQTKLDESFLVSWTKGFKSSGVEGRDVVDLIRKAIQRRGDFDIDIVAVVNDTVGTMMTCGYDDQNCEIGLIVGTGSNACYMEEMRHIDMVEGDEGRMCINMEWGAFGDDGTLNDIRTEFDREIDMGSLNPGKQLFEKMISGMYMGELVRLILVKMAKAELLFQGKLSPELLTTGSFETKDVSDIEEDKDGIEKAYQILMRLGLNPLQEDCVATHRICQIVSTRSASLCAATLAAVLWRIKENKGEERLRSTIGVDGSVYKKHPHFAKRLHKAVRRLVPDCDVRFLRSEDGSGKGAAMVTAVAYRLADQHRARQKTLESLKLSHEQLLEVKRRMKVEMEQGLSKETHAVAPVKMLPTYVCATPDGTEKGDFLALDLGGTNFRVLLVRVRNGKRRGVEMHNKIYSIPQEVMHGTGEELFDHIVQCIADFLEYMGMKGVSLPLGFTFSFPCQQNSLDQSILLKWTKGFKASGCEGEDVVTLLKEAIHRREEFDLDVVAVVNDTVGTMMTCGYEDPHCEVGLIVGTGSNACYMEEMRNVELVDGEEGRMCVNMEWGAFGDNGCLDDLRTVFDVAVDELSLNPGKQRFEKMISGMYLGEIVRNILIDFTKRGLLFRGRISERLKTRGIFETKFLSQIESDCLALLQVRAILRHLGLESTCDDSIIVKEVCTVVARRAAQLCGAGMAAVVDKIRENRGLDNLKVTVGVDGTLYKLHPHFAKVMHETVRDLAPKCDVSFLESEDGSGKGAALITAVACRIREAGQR
In words: Substrate activity against Rat hexokinase II as 1:1 Mg complex at 5.0 mM. In outline: (§1)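 Hexokinase activity read at 22 °C as A340 change, coupled to glucose-6-phosphate dehydrogenase, in 0.05 M Tris-HCl pH 7.6 with 6.6 mM MgCl2, 10 mM α-D-glucose and 0.93 mM NADP. Donor was 5.0 mM MgATP derivative (1:1 Mg complex) in place of ATP. Yeast HK was isoelectric-focused. Rat HK I and III came from electrofocused liver extract, HK II from dialysed muscle extract.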

Test [2] deals with T2, Hexokinase-1 (Rattus norvegicus) (UniProt P05708).
T2 sequence (whole entry): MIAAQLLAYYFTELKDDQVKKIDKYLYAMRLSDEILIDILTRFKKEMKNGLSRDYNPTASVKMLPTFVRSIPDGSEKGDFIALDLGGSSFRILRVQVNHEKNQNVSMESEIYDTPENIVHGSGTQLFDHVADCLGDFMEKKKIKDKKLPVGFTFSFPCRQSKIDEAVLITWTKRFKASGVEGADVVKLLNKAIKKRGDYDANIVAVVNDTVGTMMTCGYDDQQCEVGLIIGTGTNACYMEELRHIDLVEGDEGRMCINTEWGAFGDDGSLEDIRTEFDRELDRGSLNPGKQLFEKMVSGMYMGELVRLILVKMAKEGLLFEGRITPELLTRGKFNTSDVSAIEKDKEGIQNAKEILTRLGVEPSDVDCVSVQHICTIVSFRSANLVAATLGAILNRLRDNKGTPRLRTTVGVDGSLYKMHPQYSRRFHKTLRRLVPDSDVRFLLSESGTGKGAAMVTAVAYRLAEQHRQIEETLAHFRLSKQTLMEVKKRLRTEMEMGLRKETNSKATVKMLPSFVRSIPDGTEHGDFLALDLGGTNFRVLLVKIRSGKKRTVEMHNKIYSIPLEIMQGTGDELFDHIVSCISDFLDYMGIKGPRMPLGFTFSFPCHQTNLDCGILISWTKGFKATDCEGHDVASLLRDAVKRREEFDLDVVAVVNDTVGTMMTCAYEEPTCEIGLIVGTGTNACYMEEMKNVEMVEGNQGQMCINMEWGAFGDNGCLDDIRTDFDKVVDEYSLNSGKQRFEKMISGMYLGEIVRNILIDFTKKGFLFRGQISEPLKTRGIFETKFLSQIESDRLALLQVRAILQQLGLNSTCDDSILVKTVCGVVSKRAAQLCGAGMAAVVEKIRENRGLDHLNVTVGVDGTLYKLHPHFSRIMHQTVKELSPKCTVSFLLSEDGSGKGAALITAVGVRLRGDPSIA
In words: Substrate activity for rat hexokinase I as 1:1 Mg complex at 5.0 mM. In outline: as §1

The target of test [3] is T3, Hexokinase-3 (Rattus norvegicus) (UniProt P27926).
T3 sequence (whole entry): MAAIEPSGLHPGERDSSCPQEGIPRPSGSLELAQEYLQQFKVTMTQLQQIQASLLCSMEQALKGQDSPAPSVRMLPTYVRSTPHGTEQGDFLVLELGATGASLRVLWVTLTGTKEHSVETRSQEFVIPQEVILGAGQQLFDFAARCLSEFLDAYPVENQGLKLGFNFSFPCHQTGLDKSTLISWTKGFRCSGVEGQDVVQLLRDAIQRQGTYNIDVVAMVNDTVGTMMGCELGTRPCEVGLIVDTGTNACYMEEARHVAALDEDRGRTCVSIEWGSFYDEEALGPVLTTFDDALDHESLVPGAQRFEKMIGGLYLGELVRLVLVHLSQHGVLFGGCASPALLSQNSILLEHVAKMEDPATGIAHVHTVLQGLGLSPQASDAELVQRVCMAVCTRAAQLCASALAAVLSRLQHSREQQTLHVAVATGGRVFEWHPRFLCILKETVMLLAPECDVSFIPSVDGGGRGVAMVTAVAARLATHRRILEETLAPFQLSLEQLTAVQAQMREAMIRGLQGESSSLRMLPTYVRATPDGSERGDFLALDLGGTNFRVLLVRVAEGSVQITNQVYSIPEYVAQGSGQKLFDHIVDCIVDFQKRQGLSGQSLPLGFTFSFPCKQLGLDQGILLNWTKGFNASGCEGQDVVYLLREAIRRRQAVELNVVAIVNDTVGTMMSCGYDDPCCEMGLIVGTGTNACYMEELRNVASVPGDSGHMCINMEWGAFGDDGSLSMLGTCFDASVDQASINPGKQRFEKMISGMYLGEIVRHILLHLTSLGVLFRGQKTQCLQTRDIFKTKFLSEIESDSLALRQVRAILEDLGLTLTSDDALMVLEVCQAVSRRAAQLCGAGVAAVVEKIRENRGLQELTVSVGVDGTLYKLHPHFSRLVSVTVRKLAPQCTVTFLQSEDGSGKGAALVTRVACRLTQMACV
Kind of test: Substrate activity for rat hexokinase III as 1:1 Mg complex at 5.0 mM. Summed up:
as §1

For test [4], the system named is Saccharomyces cerevisiae. Kind of test: Substrate activity against yeast hexokinase as 1:1 Mg complexes at 5.0 mM. In outline:
as §1

Test [5] in a line: Tested for the velocity of 2.8 mM compound relative to that of 2.8 mM MgATP in the assay. In outline: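 E. coli TK substrate test. 0.5 h after adding inhibitor, the mixture was diluted to 2.8 mM derivative in thymidine assay medium without ATP and with 1.42 mM MnCl2. Incubated 15 min at 37 °C, in the linear range. [14C]TMP formed was compared with that from 2.8 mM ATP under the same conditions.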

The target in test [6] is T1, Hexokinase-2 (Rattus norvegicus). In words: Time dependent inhibition of hexokinase 2 activity after 6 h, at 5 mM compound.
Test [7] concerns the target T3, Hexokinase-3 (Rattus norvegicus). Kind of test: Time dependent inhibition of Hexokinase type III activity after 6 h, at 22 degrees celsius, at 5 mM.
The target in test [8] is T2, Hexokinase-1 (Rattus norvegicus). Kind of test: Time dependent inhibition of Hexokinase type I activity after 6 h, at 22 degrees celsius, at 5 mM compound.
Test [9] concerns Saccharomyces cerevisiae. Kind of test: Time dependent inhibition of hexokinase activity after 6 hr, at 22 degrees celsius, with 5 mM ATP derivative in yeast.
The target in test [10] is Thymidine kinase (Escherichia coli) (UniProt P23331). Kind of test: Compound was tested for the initial inhibition of thymidine kinase by 1.4 mM compound in the presence of 5.7 mM ATP in Escherichia coli.
Thymidine kinase (Escherichia coli), sequence (P23331 whole entry, looked up): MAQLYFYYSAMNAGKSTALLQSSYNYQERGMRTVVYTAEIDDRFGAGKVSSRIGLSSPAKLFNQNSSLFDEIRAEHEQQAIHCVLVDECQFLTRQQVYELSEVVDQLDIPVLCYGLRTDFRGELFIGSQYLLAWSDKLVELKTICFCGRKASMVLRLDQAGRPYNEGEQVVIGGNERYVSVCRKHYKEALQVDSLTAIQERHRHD
Test [11] shares this target. Kind of test: Compound was tested for the lose of thymidine kinase activity after 6 hr, at 0 degrees celsius, with 10 mM ATP derivative. values were expressed in percent.
Test [12] shares this target. In words: Compound was tested for the initial inhibition of thymidine kinase by 1.4 mM compound in the presence of 5.7 mM ATP.
Test [13] has the same target. Kind of test: Compound was tested for the loss of thymidine kinase activity from Escherichia coli after 6 hr at 0 degrees C at 10 mM.

What is called inhibition is the percentage by which the read-out fell short of the control. On to `CN(CCCN(C)C(=O)CCCNc1ncnc2c1ncn2[C@@H]1O[C@H](COP(=O)(O)OP(=O)(O)OP(=O)(O)O)[C@@H](O)[C@H]1O)C(=O)CCCNC(=O)CI`, for which the Relative velocity in test [1] came out at 0.43; in test [2] it was 0.63; in [3] it was 1.02; in the test on Saccharomyces cerevisiae [4] it was 0.94. Further, in test [5], the Velocity was > 14%. Further, the inhibition in [6] amounted to 0%; in [7], 0%; in test [8], 0%; in the test with Saccharomyces cerevisiae [9], 0%; in [10] it was 8%; in [11] it was 44%.

The molecule `CN(CCCCN(C)C(=O)CCCCNc1ncnc2c1ncn2[C@@H]1O[C@H](COP(=O)(O)OP(=O)(O)OP(=O)(O)O)[C@@H](O)[C@H]1O)C(=O)CCCCNC(=O)CI` yielded a Velocity in test [5] of 34%. The inhibition in [6] came out at 0%; in test [7] it was 0%; in test [8] it was 0%; in test [12] it was 9%; with Saccharomyces cerevisiae [9], 0%; in [13] it was 0%.

As to `O=C(CI)NCCCCCCC(=O)NCCCNc1ncnc2c1ncn2[C@@H]1O[C@H](COP(=O)(O)OP(=O)(O)OP(=O)(O)O)[C@@H](O)[C@H]1O`, the Velocity in test [5] is > 25%. Besides, the inhibition in test [6] was 0%; in [8], 0%; in test [12], 28%; in the test with Saccharomyces cerevisiae [9], 0%; in [13], 58%.

For the molecule `O=C(CI)NCCCC(=O)NCCCCCCNc1ncnc2c1ncn2[C@@H]1O[C@H](COP(=O)(O)OP(=O)(O)OP(=O)(O)O)[C@@H](O)[C@H]1O`, the Relative velocity was 0.91 in test [1], 1.3 in [2], 2.02 in test [3] and 1 in the test on Saccharomyces cerevisiae [4]. Besides, the Velocity in test [5] stood at 36%. In addition, the inhibition (in test [6]; in [7]; in test [8]; in the test on Saccharomyces cerevisiae [9]; in test [10]; in test [11]) was 0% throughout.

The molecule `CN(CCCCN(C)C(=O)CCCNc1ncnc2c1ncn2[C@@H]1O[C@H](COP(=O)(O)OP(=O)(O)OP(=O)(O)O)[C@@H](O)[C@H]1O)C(=O)CCCNC(=O)CI` returned a Velocity in [5] of 14%. Besides, the inhibition in test [6] was 0%; in test [7] it was 0%; in [8], 0%; in test [12], 12%; in the test on Saccharomyces cerevisiae [9], 0%; in test [13], 0%.

`O=C(CI)NCCCCC(=O)NCCCCCCNc1ncnc2c1ncn2[C@@H]1O[C@H](COP(=O)(O)OP(=O)(O)OP(=O)(O)O)[C@@H](O)[C@H]1O` came in with a Velocity in test [5] of 39%. For the same molecule, the inhibition in test [6] came out at 0%; in test [7] it was 0%; in test [8] it was 0%; in test [12], 12%; in the test with Saccharomyces cerevisiae [9], 0%; in test [13], 0%.

As to `CN(CCCCN(C)c1ncnc2c1ncn2[C@@H]1O[C@H](COP(=O)(O)OP(=O)(O)OP(=O)(O)O)[C@@H](O)[C@H]1O)C(=O)CCCNC(=O)CI`, the Relative velocity was determined as 0.35 in [1], 0.88 in test [2], 0.93 in test [3] and 1.2 in the test on Saccharomyces cerevisiae [4]. In addition, the Velocity in test [5] was > 33%. The inhibition in [6] stood at 0%; in test [7], 0%; in [8] it was 0%; in the test on Saccharomyces cerevisiae [9], 0%; in [10] it was 0%; in [11], 60%.

As for `CN(CCCN(C)C(=O)CCCCNc1ncnc2c1ncn2[C@@H]1O[C@H](COP(=O)(O)OP(=O)(O)OP(=O)(O)O)[C@@H](O)[C@H]1O)C(=O)CCCCNC(=O)CI`, the Velocity in test [5] is > 34%. Besides, the inhibition worked out at 0% in test [6]; 0% in test [7]; 0% in [8]; 5% in test [12]; 0% in the test on Saccharomyces cerevisiae [9]; 51% in [13].
